Experiment: Toxicity liver stage against HepG2, at 10uM
Assay type: cell-based
Set-up: test concentration 10 uM, cell line HepG2-A16-CD81EGFP
Settings: human, HepG2-A16-CD81EGFP cells; read-out: INHIBITION
Summary of the method: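 Uninfected HepG2-A16-CD81EGFP cells, 3 × 10^3 per well, 1536-well, plated on prespotted compound at 10 μM final, parasite-free screening media added to match infected plates; puromycin 10 μM positive, DMSO 0.5% negative; run in parallel with 48 h PbLuc assay at 37 °C, 5% CO2; viability by CellTiter-Glo luminescence, normalized to controls.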

Row | SMILES | cytotoxicity at 10 µM [%]
1 | O=C(O)CNC(=O)Cc1csc(-c2ccccc2F)n1 | -10.5
2 | CCc1nnc2ccc(N3CCN(S(=O)(=O)c4ccc(Cl)s4)CC3)nn12 | 5.01
3 | COc1cc(C)c(C)cc1S(=O)(=O)NCC(O)c1cccn1C (configuration not stated) | -6.19
4 | CN1CCc2c(C#N)c(NCCCO)n3cnnc3c2C1 | 8.71
5 | Cc1nn(C)c2cn(C(C)C(=O)NCc3ccncc3)nc12 (configuration not stated) | 1.91
6 | CCCNC(=O)c1cc(C(C)C)nc(N2CCCC2)n1 | 8.77
7 | CCn1c(NCc2ccco2)nc2c(C)nn(C)c2c1=O | 2.48
8 | CC(C)C(=O)N1CCCC(Cc2ncccn2)C1 (configuration not stated) | -2.49
9 | CC1(C)O[C@@](C)([C@H]2CC3(CCN(c4ncccn4)CC3)CO2)CC[C@@H]1O | 4.98
10 | CCSCc1nc(O)c2nnn(C3CCN(Cc4ccco4)CC3)c2n1 | 8.79
11 | c1ccc(Cc2cccc(C3CCCN3C3CCOCC3)n2)cc1 (configuration not stated) | 1.62
12 | CN(C)c1cncc(C2CCCN2S(=O)(=O)c2cn(C)cn2)n1 (configuration not stated) | -27.1
13 | Cc1ncccc1Oc1cncc(C2CCCN2Cc2cncn2C)n1 (configuration not stated) | -32.8
14 | CCn1ncc(S(=O)(=O)NC2(CN3CCOCC3)CCCCC2)c1C | 3.83
15 | Cc1nc(C2CN(C)CCO2)cc(N2CCC(CO)CC2)n1 (configuration not stated) | -34
16 | CN(C)C(=O)C1CN(Cc2ccccc2)CCN(S(C)(=O)=O)C1 (configuration not stated) | -5.43
17 | O=C(NCc1cccnc1)c1ccc2nccn2c1 | 8.08
18 | O=C(NC1CCCCC1)N1CCCC1c1nnc2n1CCNC2 (configuration not stated) | 14.4
19 | Cc1ccnc(NC(=O)c2ccc(Cl)o2)c1 | 4.14
20 | O=C(CCOc1ccccc1)NS(=O)(=O)Cc1ccccc1 | -1.48
21 | Cc1oc(C)c(C(=O)NS(=O)(=O)c2ccc3c(c2)OCCO3)c1Br | 4.4
22 | O=C(CCNC1(c2nccs2)CCCC1)N1CCOCC1 | 0.79
23 | CC(C(=O)N1CCc2ccccc2C1)N(C)Cc1cscn1 (configuration not stated) | -1.6

Row | SMILES | cytotoxicity at 10 µM [%]
24 | CCn1c(C)cc(C(=O)N2CCC(Nc3ccc(C)nn3)CC2)c1C | -5.52
25 | Clc1ccc(C2(NCc3noc(C4CC4)n3)CCCC2)cc1 | 13.3
26 | Cc1csc(C2(NC(=O)CCNC(=O)C(C)(C)C)CCCC2)n1 | -7.43
27 | O=C(c1ccoc1)N(Cc1ccncc1)C1CC1 | 1.45
28 | COc1c(C)cnc(CSc2nnc(N3CCCC3)s2)c1C | -13.1
29 | CC(C)(C)NC(=O)C1CSCN1S(=O)(=O)c1ccccc1F (configuration not stated) | -8.23
30 | CC(C)(C)c1nnc(CN2CCN(C(=O)CC3CCCCC3)CC2)o1 | 15.3
31 | Cc1cnn(CC2CCCN2CC(=O)N(C)Cc2cnn(C)c2)c1 (configuration not stated) | 8.92
32 | COCCN(Cc1ccc(F)cc1Cl)C(=O)c1cc(C)n[nH]1 | 0.886
33 | Cc1oc(-c2ccsc2)nc1CC(=O)NCC(=O)Nc1cn[nH]c1 | -1.36
34 | Cc1cc(=O)n2ncnc2n1CC(O)c1ccccc1F (configuration not stated) | -13.7
35 | CCc1nccn1C1CCCN(C(=O)c2cncn2-c2ccccc2)C1 (configuration not stated) | 5.62
36 | CCc1cnc(CN(C)C2CCN(CCCNS(C)(=O)=O)C2)o1 (configuration not stated) | -3.4
37 | Cc1cc(C)n(C2CCCN(C(=O)c3cccc(F)c3F)C2)n1 (configuration not stated) | 4.35
38 | O=C(NCCO)Nc1c(F)cc(F)cc1-c1ccccc1 | -1.99
39 | CC1CCN(C)c2ccccc2N1C(=O)c1ccn(C)c(=O)c1 (configuration not stated) | 2.36
40 | CNS(=O)(=O)CC1CCCN1C(=O)c1cccc(Cl)c1 (configuration not stated) | -1.5
41 | CCN1CCC(CNC(=O)Nc2cnn(CC(N)=O)c2)C1 (configuration not stated) | 1.1
42 | COCCCNC(=O)C1CCN(CC2(O)CCC(C)CC2)CC1 (configuration not stated) | 21.6
43 | Cc1cccc2nc(CNCc3cccc4c3OCCCO4)cn12 | 20.8
44 | CC(C)(C#N)c1ccc(NS(=O)(=O)CC2CCCCO2)cc1 (configuration not stated) | 0.548
45 | Cc1csc(C2(NCc3nnc(-c4ccco4)o3)CCCC2)n1 | 0.416
46 | Cc1ccc(OCC(O)CN(C)CC(=O)NC(C)C)c(C)c1 (configuration not stated) | -7.55

Row | SMILES | cytotoxicity at 10 µM [%]
47 | Cc1cc(C(=O)N2CCCS2(=O)=O)c(C)o1 | -11.1
48 | Cc1nn(C)c(Oc2cccnc2)c1NC(=O)C1CCCO1 (configuration not stated) | -8.78
49 | CNC(=O)Cc1noc(Cc2cccc(Cl)c2)n1 | 0.335
50 | O=C(C1=CCCC1)N1C[C@@H]2COC[C@]2(COc2cccnc2)C1 | -5.38
51 | COCCC(=O)N1CCC2(COCc3c(C)nc(NCC4CC4)nc32)C1 (configuration not stated) | 2.19
52 | COc1ccc(C(=O)N2Cc3c(Cn4ccnc4)nn(C)c3C2)cc1 | 4.89
53 | CCOCC1CN(Cc2cnn(C)c2)Cc2ncn(CC3CC3)c21 (configuration not stated) | 2.21
54 | O=C(Cc1ccc(-c2ccccc2)cc1)N1CCOCC(O)C1 (configuration not stated) | 1.51
55 | COCc1nc(CNC2CCN(C(C)C)CC2)no1 | 4.04
56 | CN(CCc1cnn(C)c1)C(=O)C1COc2ccccc2C1 (configuration not stated) | 1.33
57 | O=C1CC[C@H]2CN(c3ncccc3F)CC[C@H]2N1CCc1ccccc1 | 4.52
58 | COCc1nc(N(C)C/C=C/c2ccccc2)c2cnn(C)c2n1 | -2.21
59 | CN(Cc1cnn(C)c1)c1nccc(-c2cc(C(=O)O)ccn2)n1 | -7.33
60 | Cc1cc(C)c2nc(CN3CCC(C#N)CC3)cc(O)c2c1 | 6.27
61 | COCCC(=O)N1CCC2(CCCN(Cc3cc(OC)ccc3F)C2)C1 (configuration not stated) | 3.55
62 | O=C(N[C@@H]1CCNC[C@H]1O)c1ccc(-c2ccc(F)cc2)cc1 | -6.29
63 | Cc1ccc(CN2CCC3(C2)C(=O)N(CC(N)=O)c2ccccc23)s1 (configuration not stated) | 5.37
64 | Cc1nccn1-c1ccccc1CNC(=O)c1cn(CCN)nn1 | 1.58
65 | Cc1nn(C)cc1Cn1c(=O)ccc2ccccc21 | -12.5
66 | CSCC(=O)N1CCc2c(cnc(C)c2-c2noc(-c3ccco3)n2)C1 | 2.93
67 | Cc1cccc(N2CCC(N3CCC4(CCCNC4=O)C3)CC2)c1C (configuration not stated) | -5.66
68 | CC(NCc1cn(CCC(N)=O)c2ccccc12)c1nncn1C (configuration not stated) | 0.78
69 | N[C@@H]1CCN(Cc2ccccc2CS(=O)(=O)c2ccccc2)C[C@H]1O | -2.58

Row | SMILES | cytotoxicity at 10 µM [%]
70 | CC(C)c1nc(CN(C)C(=O)CNS(=O)(=O)c2cccs2)no1 | -16.8
71 | CC1=CCN(C(=O)Nc2ccccc2N2CCOC2=O)CC1 | -0.724
72 | CN1CC2(CCN(C(=O)c3ccc(-n4cccn4)cc3Cl)C2)OC1=O (configuration not stated) | 4.36
73 | O=C1CC(NCc2cccc(O)c2)CN1CCc1cccc(Cl)c1 (configuration not stated) | -130
74 | O=c1[nH]cccc1-c1nccc(C2(c3ccccc3Cl)CCNCC2)n1 | -6.27
75 | O=C(O)c1ccc(CC2CCN(S(=O)(=O)N3CCOCC3)C2)cc1 (configuration not stated) | 1.62
76 | COCCCn1cnnc1C(C)NC(=O)c1[nH]c2ccc(C)cc2c1C (configuration not stated) | 2.52
77 | CCOCCC(=O)N1CCCC(CO)(CC2CC2)C1 (configuration not stated) | 7.58
78 | CCc1noc(-c2cccc(NC(=O)C(C)(C)C)c2)n1 | -4.15
79 | CN1CCC(C)(CN(C)Cc2ccc(CCC(C)(C)O)cc2)C1 (configuration not stated) | -6.44
80 | O=C(NCc1nncn1C1CCCCC1)C1COc2ccccc2C1 (configuration not stated) | 3.16
81 | NCc1cn(-c2ccccc2C(=O)NCc2cccc(Cl)c2)cn1 | 4.14
82 | Nc1nc(CN2CCCCC2Cn2cncn2)nc2ccccc12 (configuration not stated) | -15.6
83 | CC(=O)N(Cc1ncc(C(C)C)o1)C1CCN(CC2CCC2)C1 (configuration not stated) | -11.8
84 | CCOC1CCN(C(=O)Nc2ccc(=O)n(C)c2)CC1 | -10.4
85 | Cc1noc(Cl)c1CCC(=O)N1CCC(CC(N)=O)CC1 | -0.0707
86 | CCOc1ccc(NC(=O)NCc2csc(NC)n2)cc1C | -3.91
87 | O=C(NC1CCS(=O)(=O)C1)N1CCN(c2cnccn2)CC1 (configuration not stated) | -0.685
88 | CS(=O)(=O)NCC1CCCN(C(=O)COCc2ccccc2)C1 (configuration not stated) | -7.59
89 | CC(O)CN1CCC(CNCc2ccccc2OC(F)(F)F)CC1 (configuration not stated) | -11.6
90 | Cn1cc(CN2CCCN(C(=O)c3cc(Cl)cn3C)CC2)cn1 | -1.63
91 | Cc1c(C(=O)NC(CN2CCCC2=O)c2ccccc2)cnn1C (configuration not stated) | -8.7
92 | O=C(NCCNc1ncccn1)N(Cc1ccc(F)cc1F)C1CC1 | -2.84

Row | SMILES | cytotoxicity at 10 µM [%]
93 | CN(CC(=O)Nc1ccc(Br)cn1)C(=O)Cc1ccc(O)cc1 | -0.0241
94 | OC(CNCCn1cccn1)c1ccc2c(c1)OCCO2 (configuration not stated) | -0.361
95 | Cc1csc(N2CCN(C(=O)CCc3nccs3)CC2)n1 | -3.68
96 | Cn1ncc2c1CCCC2NCc1cnc(-c2ccccc2)nc1 (configuration not stated) | -5.43
97 | Cc1nc(COc2ccc(CNCC3CN(C)CCO3)cc2)cs1 (configuration not stated) | -13.1
98 | Cc1ccc(OCCSC2=NCCN2)cc1 | -2.01
99 | c1nc(CCC2CCCCN2)cc(N2CCCC2)n1 (configuration not stated) | -21.6
100 | O=C1[C@H]2CN(Cc3ccncc3)C[C@H]2CN1c1cncnc1 | -0.748
101 | O=C(NC1CCC1)[C@@H]1C[C@@H]2CCN(Cc3ccncc3)C[C@H]2O1 | -22.5
102 | Cn1nc(C2CCN(C(=O)CCN3CCOCC3)CC2)c2cccnc21 | -13.8
103 | COCC(=O)NC1CC2(CCN(Cc3ccco3)CC2)c2ccccc21 (configuration not stated) | 5.61
104 | COCCO[C@H]1CCN(Cc2cccs2)[C@H]1Cc1cccnc1 | -2.23
105 | Cc1nn(C)c(C)c1CNCc1ccc(N2CCOCC2)nc1 | 3.68
106 | CCOCC1CC2(CCN(C(=O)c3ccccn3)CC2)CO1 (configuration not stated) | -3.76
107 | c1cnn(Cc2nnc3n2CCCN(Cc2ccsc2)C3)c1 | -0.714
108 | Cc1ccc(CN2CC[C@H]3[C@@H]2CCC(=O)N3CCN2CCCC2)s1 | 3.01
109 | CC(CCc1ccccc1)NC(=O)CNCCCN1CCOCC1 (configuration not stated) | -11.1
110 | COCCN1CCCC12CCN(C(=O)CC1CCCC1)CC2 | 5.47
111 | Fc1cnc(N2CCCC3(CN(Cc4cccs4)CCO3)C2)nc1 (configuration not stated) | 7.37
112 | CN(C)C(=O)CN1C[C@H]2CC[C@@H](C1)N(Cc1c(Cl)cncc1Cl)C2 | 6.02

From ChEMBL document CHEMBL4513216, “Probing the Open Global Health Chemical Diversity Library for Multistage-Active Starting Points for Next-Generation Antimalarials” (ACS Infect Dis, 2020)
